Data reported in ChEMBL document CHEMBL1132588, “Synthesis, CoMFA analysis, and receptor docking of 3,5-diacyl-2, 4-dialkylpyridine derivatives as selective A3 adenosine receptor antagonists” (J Med Chem, 1999).

Legend:
[1] = biological target: Adenosine receptor A2a (Rattus norvegicus) (UniProt P30543); assay: (§1) Displacement of specific [3H]-CGS- 21680 binding to Adenosine A2A receptor in rat striatal membranes; type: cell membranes; settings: Membrane
How it was run: (§2)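 Rat striatal membranes labelled with [3H]CGS 21680 for A2A binding. Adenosine deaminase (3 units/mL) was present during membrane preparation, during a 30 min preincubation at 30 °C, and during radioligand incubation. Competitors were dissolved in DMSO and diluted in buffer (DMSO ≤2%).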

[2] = biological target: T1, Adenosine receptor A3 (Homo sapiens) (UniProt P0DMS8); assay: Displacement of specific[125 I]AB-MECA binding at human Adenosine A3 receptor expressed in HEK cells at 10 e-4M; type: cell-based; settings: HEK293
T1 sequence (whole entry): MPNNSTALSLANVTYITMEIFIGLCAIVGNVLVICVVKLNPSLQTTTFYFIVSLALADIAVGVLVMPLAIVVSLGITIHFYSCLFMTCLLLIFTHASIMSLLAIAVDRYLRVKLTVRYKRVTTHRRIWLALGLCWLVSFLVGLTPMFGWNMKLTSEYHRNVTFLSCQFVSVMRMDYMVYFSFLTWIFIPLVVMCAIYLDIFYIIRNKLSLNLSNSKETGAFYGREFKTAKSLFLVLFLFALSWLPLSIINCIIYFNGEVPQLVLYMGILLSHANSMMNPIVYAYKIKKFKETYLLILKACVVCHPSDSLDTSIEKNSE

[3] = biological target: T2, Adenosine receptor A1 (Rattus norvegicus, UniProt P25099); assay: Displacement of specific [3H]-CGS- 21680R-PIA binding to Adenosine A1 receptor in rat brain membranes.; type: cell membranes; settings: in the assay text read “[3H]R-PIA” for “[3H]-CGS- 21680R-PIA”
T2 sequence (P25099 whole entry): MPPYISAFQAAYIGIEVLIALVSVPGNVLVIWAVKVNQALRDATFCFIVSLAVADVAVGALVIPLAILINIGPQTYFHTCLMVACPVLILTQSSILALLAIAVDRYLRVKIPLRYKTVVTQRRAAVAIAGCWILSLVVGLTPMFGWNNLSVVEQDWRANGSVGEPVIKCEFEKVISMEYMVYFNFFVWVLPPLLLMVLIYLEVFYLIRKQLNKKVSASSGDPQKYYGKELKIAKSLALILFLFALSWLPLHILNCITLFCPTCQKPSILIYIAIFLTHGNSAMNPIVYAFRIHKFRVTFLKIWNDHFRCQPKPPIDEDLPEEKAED
How it was run: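 A1 binding used [3H]R-PIA on rat cerebral cortex membranes. Adenosine deaminase (3 units/mL) was included in membrane preparation, in a 30 min preincubation at 30 °C, and throughout radioligand incubation. Competitors were DMSO stocks diluted in buffer, with DMSO never above 2%.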

[4] = species on record: Rattus norvegicus; assay: Ratio of binding affinities for rat A1 receptor against human A3 receptor, [Ki(rA1) / Ki (hA3)].
How it was run: (§3)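 Ratio of Ki values from binding assays. For A3, [125I]AB-MECA (final 0.3 nM) bound membranes of HEK-293 cells expressing human A3 (clone HS-21a) or CHO cells expressing rat A3, in Tris/Mg2+/EDTA buffer at pH 8.0. For rat A1, [3H]R-PIA bound cerebral cortex membranes, with adenosine deaminase (3 units/mL) present, including a 30 min preincubation at 30 °C.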

[5] = biological target: T2, Adenosine receptor A1; assay: Displacement of specific [3H]R-PIA binding to Adenosine A1 receptor in rat brain membranes.
[6] = biological target: T1, Adenosine receptor A3 (Homo sapiens); assay: (§4) Displacement of specific [125 I]AB-MECA binding at human Adenosine A3 receptor expressed in HEK cells; type: cell-based; settings: HEK293
[7] = biological target: Adenosine receptor A2a (Rattus norvegicus) (UniProt P30543); assay: as §1; type: cell membranes; parameters: concentration or dose not given beside the values; settings: Membrane, concentration not given here; how it was run: as §2
[8] = biological target: T3, Adenosine receptor A3 (Homo sapiens, UniProt P0DMS8); assay: as §4; type: cell-based, HEK293
T3 sequence (P0DMS8 whole entry): T1 sequence (whole entry)
How it was run: (§5)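 Membranes from HEK-293 cells stably expressing human A3 receptor (clone HS-21a), or from CHO cells stably expressing rat A3 receptor (rat: n = 3-5), in 50 mM Tris, 10 mM Mg2+, 1 mM EDTA, pH 8.0. Membranes at 0.3 mg protein/mL with [125I]AB-MECA at 0.3 nM final. Nonspecific binding defined with R-PIA. Competitors were dissolved in DMSO (≤2% final) and tested at ≥5 concentrations spanning 3 log units. Bound ligand was separated by GF/B filtration with three buffer rinses; Ki was derived.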

[9] = species on record: Rattus norvegicus; assay: Ratio of the binding affinities against rat A3 receptor / human A3 receptor, Ki(rA1) / Ki (hA3).; how it was run: as §3
[10] = species on record: Rattus norvegicus; assay: Ratio of the binding affinities against rat A3 receptor / rat A3 receptor, Ki(rA1) / Ki (rA3).; how it was run: as §3
[11] = biological target: Adenosine receptor A2a (Rattus norvegicus) (UniProt P30543); assay: Displacement of specific [3H]-CGS- 21680 binding to Adenosine A2A receptor in rat striatal membranes at 10 e-5M; type: cell membranes; settings: Membrane
[12] = biological target: T4, Adenosine receptor A3 (Rattus norvegicus, UniProt P28647); assay: (§6) Displacement of specific [125I]AB-MECA binding at rat Adenosine A3 receptor stably expressed in CHO cells; type: cell-based
T4 sequence (P28647 whole entry): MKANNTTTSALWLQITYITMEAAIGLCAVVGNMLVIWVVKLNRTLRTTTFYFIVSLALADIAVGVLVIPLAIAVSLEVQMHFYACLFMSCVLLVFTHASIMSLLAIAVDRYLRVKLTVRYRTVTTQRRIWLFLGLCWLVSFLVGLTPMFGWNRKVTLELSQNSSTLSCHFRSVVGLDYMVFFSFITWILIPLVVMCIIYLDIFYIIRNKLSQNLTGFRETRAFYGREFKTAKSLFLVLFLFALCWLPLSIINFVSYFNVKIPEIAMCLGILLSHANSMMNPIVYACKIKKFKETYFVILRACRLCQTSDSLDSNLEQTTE

[13] = biological target: Adenosine receptor A2a (Rattus norvegicus, UniProt P30543); assay: Inhibition of [3H]-CGS- 21680 binding to Adenosine A2A receptor in rat striatal membranes.; type: cell membranes, Membrane
Adenosine receptor A2a, sequence (P30543 whole entry): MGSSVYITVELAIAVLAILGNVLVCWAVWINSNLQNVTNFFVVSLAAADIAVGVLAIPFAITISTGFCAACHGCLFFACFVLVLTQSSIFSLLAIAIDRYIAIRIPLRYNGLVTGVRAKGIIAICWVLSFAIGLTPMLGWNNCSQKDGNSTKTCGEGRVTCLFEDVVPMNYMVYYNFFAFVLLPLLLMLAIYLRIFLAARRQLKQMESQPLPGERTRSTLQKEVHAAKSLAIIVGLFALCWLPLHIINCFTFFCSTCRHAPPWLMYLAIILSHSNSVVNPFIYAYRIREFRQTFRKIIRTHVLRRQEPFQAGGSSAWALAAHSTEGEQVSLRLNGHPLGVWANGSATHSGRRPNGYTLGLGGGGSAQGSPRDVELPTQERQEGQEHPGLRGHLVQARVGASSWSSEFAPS

[14] = biological target: T5, Adenosine receptor A3 (Rattus norvegicus) (UniProt P28647); assay: as §6; type: cell-based
T5 sequence (whole entry): T4 sequence (P28647 whole entry)
How it was run: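 Membranes from CHO cells stably expressing rat A3 receptor (0.3 mg protein/mL) were incubated with [125I]AB-MECA (final 0.3 nM) and test compound in 50 mM Tris, 10 mM Mg2+, 1 mM EDTA, pH 8.0. Compounds were dissolved in DMSO, with DMSO never exceeding 2%. At least five competitor concentrations spanning 3 orders of magnitude were tested. Nonspecific binding was defined with R-PIA. Bound ligand was collected by filtration over GF/B filters; n = 3-5.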

[15] = biological target: T1, Adenosine receptor A3 (Homo sapiens); assay: as §4; type: cell-based; settings: HEK293; concentration not given here; how it was run: as §5
[16] = biological target: Adenosine receptor A2a (Rattus norvegicus) (UniProt P30543); assay: Displacement of specific [3H]-CGS- 21680 binding to Adenosine A2A receptor in rat striatal membranes at 10 e-4M; type: cell membranes; settings: Membrane

Adenosine receptor A2a (Rattus norvegicus), sequence (P30543 whole entry): as above

Ki [3] [µM] | Ratio [4] | Ki [5] [µM] | pKi [6] | Ki [8] [µM] | Ratio [9] | Ratio [10] | also measured | SMILES
5.24 |  |  |  |  |  |  | Displacement [1]: 10%; Displacement [2]: 28% | CCOC(=O)c1c(-c2ccccc2)nc(CC)c(C(=O)SCC)c1CCCN1C(=O)c2ccccc2C1=O
 | 68 | 13.2 | 6.71 | 0.193 |  |  | inhibition [7]: 30% | CCCc1c(C(=O)SCC)c(CCSC(C)=O)nc(-c2ccccc2)c1C(=O)OCC
 | 820 |  | 8.08 |  | 22 | 42 | Displacement [11]: 10% | CCCOC(=O)c1c(-c2ccccc2)nc(CC)c(C(=O)SCC)c1CC
12.6 | 150 |  | 7.08 | 0.0828 | 1.9 | 81 | Displacement [1]: < 10%; Ki [12]: 0.156 µM | CCCOC(=O)c1c(-c2ccccc2)nc(CC)c(C(=O)SCCCF)c1CCC
 | 590 | 13.5 | 7.64 | 0.023 |  |  | Ki [13]: 8.63 µM | CCCOC(=O)c1c(-c2ccccc2F)nc(CC)c(C(=O)SCC)c1CCC
19.8 |  |  |  |  | < 1 | 76 | Ki [14]: 0.26 µM; inhibition [15]: 15%; Ki [13]: 30.8 µM | CCCOC(=O)c1c(-c2ccccc2)nc(CCF)c(C(=O)SCC)c1CCC
 | 510 | 113 | 6.66 | 0.22 |  |  | Displacement [16]: 10% | CCCCCCSC(=O)c1c(CC)nc(-c2cccc(Cl)c2)c(C(=O)OCCC)c1CC
